Data reported in ChEMBL document CHEMBL1131162, “Bisquinolines. 2. Antimalarial N,N-bis(7-chloroquinolin-4-yl)heteroalkanediamines” (J Med Chem, 1998).
pIC50: −log10 of the molar value.

Key:
Plasmodium falciparum [1] = assay: In vitro antimalarial activity against chloroquine-resistant Plasmodium falciparum W2; type: functional, organism-based
Mus musculus [2] = assay: (§1) Number of Plasmodium berghei infected mice died on day 6 at 160 mg/kg; type: functional
Procedure, shortened: (§2)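 Male mice infected with drug-sensitive P. berghei KBG 173; single subcutaneous dose given 3 days postinfection, five mice per dose; survival followed, with cure (C) meaning survival to 60 days postinfection and deaths 0–2 days after treatment scored as toxicity (T).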

Mus musculus [3] = assay: Number of Plasmodium berghei infected mice died on day 7 at 640 mg/kg; type: functional; procedure, shortened: as §2
Mus musculus [4] = assay: Number of Plasmodium berghei infected mice died on day 7 at 160 mg/kg; type: functional; procedure, shortened: as §2
Plasmodium falciparum [5] = assay: In vitro inhibition of hematin polymerization in Plasmodium falciparum; type: functional
Mus musculus [6] = assay: (§3) Number of Plasmodium berghei infected mice died on day 7 at 40 mg/kg; type: functional; procedure, shortened: as §2
Mus musculus [7] = assay: (§4) Number of Plasmodium berghei infected mice died on day 6 at 40 mg/kg; type: functional; procedure, shortened: as §2
Plasmodium falciparum [8] = assay: Antimalarial activity against Plasmodium falciparum D6 in vitro.; type: functional, organism-based
Mus musculus [9] = assay: Number of Plasmodium berghei infected mice died at 640 mg/kg; Curative; type: functional; procedure, shortened: as §2
Mus musculus [10] = assay: Number of Plasmodium berghei infected mice died on day 22 at 640 mg/kg; type: functional; procedure, shortened: as §2
Mus musculus [11] = assay: Number of Plasmodium berghei infected mice died on day 12 at 40 mg/kg; type: functional; procedure, shortened: as §2
Plasmodium falciparum [12] = assay: Inhibition of hematin polymerization in Plasmodium falciparum; type: functional
Mus musculus [13] = assay: Number of Plasmodium berghei infected mice died at 160 mg/kg; Curative; type: functional; procedure, shortened: as §2
Mus musculus [14] = assay: Number of Plasmodium berghei infected mice died on day 14 at 160 mg/kg; type: functional; procedure, shortened: as §2
Mus musculus [15] = assay: Number of Plasmodium berghei infected mice died on day 8 at 40 mg/kg; type: functional; procedure, shortened: as §2
Mus musculus [16] = assay: Number of Plasmodium berghei infected mice died on day 13 at 40 mg/kg; type: functional; procedure, shortened: as §2
Mus musculus [17] = assay: Number of Plasmodium berghei infected mice died on day 13 at 160 mg/kg; type: functional; procedure, shortened: as §2
Mus musculus [18] = assay: Number of Plasmodium berghei infected mice died on day 9 at 40 mg/kg; type: functional
Mus musculus [19] = assay: Number of Plasmodium berghei infected mice died on day 16 at 640 mg/kg; type: functional; procedure, shortened: as §2
Mus musculus [20] = assay: Number of Plasmodium berghei infected mice died on day 18 at 640 mg/kg; type: functional; procedure, shortened: as §2
Mus musculus [21] = assay: Number of Plasmodium berghei infected mice died on day 17 at 160 mg/kg; type: functional; procedure, shortened: as §2
Mus musculus [22] = assay: Number of Plasmodium berghei infected mice died on day 20 at 640 mg/kg; type: functional; procedure, shortened: as §2
Mus musculus [23] = assay: (§5) Number of Plasmodium berghei infected mice died on day 12 at 640 mg/kg; type: functional; procedure, shortened: as §2
Mus musculus [24] = assay: Number of Plasmodium berghei infected mice died on day 11 at 160 mg/kg; type: functional
Mus musculus [25] = assay: Number of Plasmodium berghei infected mice died on day 26 at 160 mg/kg; type: functional; procedure, shortened: as §2
Mus musculus [26] = assay: as §3; type: functional; remark: listed apart in the source
Mus musculus [27] = assay: Number of Plasmodium berghei infected mice died on day 12 at 160 mg/kg; type: functional; procedure, shortened: as §2
Mus musculus [28] = assay: Number of Plasmodium berghei infected mice died on day 13 at 640 mg/kg; type: functional; procedure, shortened: as §2
Mus musculus [29] = assay: Number of Plasmodium berghei infected mice died on day 10 at 160 mg/kg; type: functional; procedure, shortened: as §2
Mus musculus [30] = assay: Number of Plasmodium berghei infected mice died on day 10 at 40 mg/kg; type: functional; procedure, shortened: as §2
Mus musculus [31] = assay: as §1; type: functional; remark: listed apart in the source
Mus musculus [32] = assay: as §4; type: functional; remark: listed apart in the source
Mus musculus [33] = assay: Number of Plasmodium berghei infected mice died on day 6 at 640 mg/kg; type: functional
Mus musculus [34] = assay: Number of Plasmodium berghei infected mice cured after administration of 160 mg/kg dose; type: functional
Mus musculus [35] = assay: Number of Plasmodium berghei infected mice cured after administration of 640 mg/kg; type: functional
Mus musculus [36] = assay: (§6) Number of Plasmodium berghei infected mice died on day 8 at 160 mg/kg; type: functional; procedure, shortened: as §2
Mus musculus [37] = assay: Number of Plasmodium berghei infected mice died on day 9 at 160 mg/kg; type: functional; procedure, shortened: as §2
Mus musculus [38] = assay: Number of Plasmodium berghei infected mice cured after administration of the dose 640 mg/kg; type: functional; procedure, shortened: as §2
Mus musculus [39] = assay: Number of Plasmodium berghei infected mice died on day 16 at 160 mg/kg; type: functional; procedure, shortened: as §2
Mus musculus [40] = assay: Number of Plasmodium berghei infected mice died on day 33 at 640 mg/kg; type: functional; procedure, shortened: as §2
Mus musculus [41] = assay: Number of Plasmodium berghei infected mice died on day 18 at 160 mg/kg; type: functional; procedure, shortened: as §2
Mus musculus [42] = assay: Number of Plasmodium berghei infected mice died on day 11 at 40 mg/kg; type: functional; procedure, shortened: as §2
Mus musculus [43] = assay: as §5; type: functional; remark: listed apart in the source
Mus musculus [44] = assay: Number of Plasmodium berghei infected mice died on day 14 at 640 mg/kg; type: functional; procedure, shortened: as §2
Mus musculus [45] = assay: Number of Plasmodium berghei infected mice died on day 24 at 640 mg/kg; type: functional; procedure, shortened: as §2
Mus musculus [46] = assay: Number of Plasmodium berghei infected mice died on day 29 at 640 mg/kg; type: functional; procedure, shortened: as §2
Mus musculus [47] = assay: as §6; type: functional; remark: listed apart in the source
Mus musculus [48] = assay: Number of Plasmodium berghei infected mice died on day 23 at 160 mg/kg; type: functional; procedure, shortened: as §2
Mus musculus [49] = assay: Number of Plasmodium berghei infected mice died on day 20 at 160 mg/kg; type: functional; procedure, shortened: as §2
Mus musculus [50] = assay: Number of Plasmodium berghei infected mice died at 640 mg/kg; Toxic; type: functional; procedure, shortened: as §2
Mus musculus [51] = assay: Number of Plasmodium berghei infected mice died on day 25 at 640 mg/kg; type: functional; procedure, shortened: as §2
Mus musculus [52] = assay: Number of Plasmodium berghei infected mice died at 40 mg/kg; Curative; type: functional; procedure, shortened: as §2
Mus musculus [53] = assay: Number of Plasmodium berghei infected mice died on day 16 at 40 mg/kg; type: functional; procedure, shortened: as §2
Mus musculus [54] = assay: Number of Plasmodium berghei infected mice died on day 14 at 40 mg/kg; type: functional; procedure, shortened: as §2
Mus musculus [55] = assay: Number of Plasmodium berghei infected mice died on day 15 at 40 mg/kg; type: functional; procedure, shortened: as §2
Mus musculus [56] = assay: Number of Plasmodium berghei infected mice cured after administration of a compound dose 640 mg/kg; type: functional
Mus musculus [57] = assay: Number of Plasmodium berghei infected mice died on day 19 at 640 mg/kg; type: functional; procedure, shortened: as §2

SMILES | pIC50 (Plasmodium falciparum [1]) | pIC50 (Plasmodium falciparum [5]) | Number (Mus musculus [6]) | pIC50 (Plasmodium falciparum [8]) | pIC50 (Plasmodium falciparum [12]) | Number (Mus musculus [15]) | Number (Mus musculus [17]) | Number (Mus musculus [18]) | Number (Mus musculus [26]) | Number (Mus musculus [28]) | Number (Mus musculus [29]) | Number (Mus musculus [41]) | Number (Mus musculus [44]) | further results
Clc1ccc2c(NCCCCCCNCCCCCCNc3ccnc4cc(Cl)ccc34)ccnc2c1 | 8.27 | 5.15 | 1 | 7.96 | – | – | – | – | – | – | – | – | – | Number (Mus musculus [2]): 2; Number (Mus musculus [3]): 5; Number (Mus musculus [4]): 3; Number (Mus musculus [7]): 4
Clc1ccc2c(NCCN3CCN(c4ccnc5cc(Cl)ccc45)CC3)ccnc2c1 | 8.05 | – | – | 8.92 | 5.30 | 1 | 3 | 1 | – | – | – | – | – | Number (Mus musculus [9]): 1; Number (Mus musculus [10]): 1; Number (Mus musculus [11]): 1; Number (Mus musculus [13]): 1; Number (Mus musculus [14]): 1; Number (Mus musculus [16]): 2; Number (Mus musculus [19]): 1; Number (Mus musculus [20]): 1; Number (Mus musculus [21]): 1; Number (Mus musculus [22]): 1
Clc1ccc2c(NCCCOCCCCOCCCNc3ccnc4cc(Cl)ccc34)ccnc2c1 | 7.68 | – | – | 7.66 | 4.72 | 1 | – | 2 | 1 | 2 | 2 | – | – | Number (Mus musculus [23]): 3; Number (Mus musculus [24]): 1; Number (Mus musculus [25]): 1; Number (Mus musculus [27]): 1; Number (Mus musculus [30]): 1
Clc1ccc2c(NCCCNCCNc3ccnc4cc(Cl)ccc34)ccnc2c1 | 8.15 | – | – | 7.59 | 4.80 | – | – | – | 1 | – | – | – | – | Number (Mus musculus [31]): 5; Number (Mus musculus [32]): 4; Number (Mus musculus [33]): 5
Clc1ccc2c(NCCOCCOCCNc3ccnc4cc(Cl)ccc34)ccnc2c1 | 8.00 | 4.82 | 2 | 8.60 | – | – | – | 2 | – | – | – | – | – | Number (Mus musculus [34]): 1; Number (Mus musculus [35]): 1; Number (Mus musculus [16]): 1; Number (Mus musculus [36]): 3
Clc1ccc2c(N3CCN(CN4CCN(c5ccnc6cc(Cl)ccc56)CC4)CC3)ccnc2c1 | < 6.00 | < 2.60 | 4 | < 6.00 | – | – | – | – | – | – | 1 | – | – | Number (Mus musculus [37]): 3; Number (Mus musculus [38]): 3; Number (Mus musculus [39]): 1; Number (Mus musculus [7]): 1
CN(CCCNc1ccnc2cc(Cl)ccc12)CCCNc1ccnc2cc(Cl)ccc12 | 8.55 | – | – | 8.23 | 5.10 | 2 | 3 | 2 | – | 1 | – | 2 | 1 | Number (Mus musculus [40]): 1; Number (Mus musculus [42]): 1; Number (Mus musculus [43]): 1; Number (Mus musculus [19]): 1
Clc1ccc2c(NCCOCCNc3ccnc4cc(Cl)ccc34)ccnc2c1 | 7.05 | – | – | 7.80 | 4.70 | 3 | – | – | 1 | 2 | 1 | 1 | 1 | Number (Mus musculus [37]): 2; Number (Mus musculus [45]): 1; Number (Mus musculus [46]): 1; Number (Mus musculus [30]): 1; Number (Mus musculus [47]): 1
CCN(CC)CCCC(C)Nc1ccnc2cc(Cl)ccc12 (stereo not drawn) [CHLOROQUINE] | – | – | – | – | – | – | – | – | – | – | – | 1 | – | Number (Mus musculus [48]): 1; Number (Mus musculus [11]): 1; Number (Mus musculus [49]): 1; Number (Mus musculus [50]): 3; Number (Mus musculus [13]): 1; Number (Mus musculus [51]): 1; Number (Mus musculus [52]): 1; Number (Mus musculus [39]): 1; Number (Mus musculus [53]): 1; Number (Mus musculus [54]): 2; Number (Mus musculus [55]): 1
Clc1ccc2c(NCCCOCCOCCOCCCNc3ccnc4cc(Cl)ccc34)ccnc2c1 | 7.32 | 4.70 | – | 7.62 | – | 1 | 1 | 3 | – | – | – | – | 1 | Number (Mus musculus [56]): 3; Number (Mus musculus [57]): 1; Number (Mus musculus [14]): 2; Number (Mus musculus [42]): 1; Number (Mus musculus [27]): 2
